# Bioassay records: PubChem, The Scripps Research Institute Molecular Screening Center
# CHO parental Ca = counter-screen for OX1R antagonists: effect in parental CHO cells. parental CHO-K1, ATP-induced calcium, Fluo-8 fluorescence. inhibition, % at 5.6 µM. 330,000 tested, 0.63% active;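 active = inhibition above that plate's mean sample inhibition plus 3 SD, cut at about 26% in these data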;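 also: 0% = ATP-challenged DMSO wells and 100% = DMSO wells without ATP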
#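 Measured by: calcium-sensitive Fluo-8 fluorescence / Test system: CHO parental line / Controls: ATP-challenged DMSO wells low, unchallenged DMSO wells high / Measure: % inhibition / Compound: single nominal dose of 5.6 µM per compound / Replicates: single well per compound, no replicates / Reagent: ATP as calcium-mobilizing challenge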
# GalR3 antag = antagonists of human GalR3. HEK293 GalR3-CNG cAMP membrane potential fluorescence; galR3 body fused to GalR1 C-terminus. inhibition, % at 3 µM. 360,000 tested, 0.44% active;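 active = inhibition above the screen-wide average plus 3 SD, cut at about 13% in these data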;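 also: forskolin and galanin both at EC90 stimulate the cells; cAMP rise reported by CNG channel membrane potential dye signal; 0% = forskolin plus galanin with DMSO and 100% = forskolin alone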
# Target sequence (O60755 1-299 limits assumed): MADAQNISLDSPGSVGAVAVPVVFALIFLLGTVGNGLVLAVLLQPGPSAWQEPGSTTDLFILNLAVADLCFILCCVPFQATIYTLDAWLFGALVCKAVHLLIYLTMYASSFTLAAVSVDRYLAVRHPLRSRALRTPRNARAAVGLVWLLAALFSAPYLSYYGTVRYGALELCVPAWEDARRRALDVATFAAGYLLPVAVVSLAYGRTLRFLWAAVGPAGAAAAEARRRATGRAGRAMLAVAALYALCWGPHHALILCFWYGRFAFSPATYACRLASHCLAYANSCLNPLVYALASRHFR
# OX1R antag-1 = human HCRTR1 antagonism. O43613. CHO/OX1R cells, Fluo-8 calcium fluorescence, orexin A. inhibition, % at 5 µM. 330,000 tested, 0.43% active;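 active = inhibition above its plate's threshold, mean inhibition of all tested compounds on the plate plus 3 SD, cut at about 37% in these data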;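 also: 0% = orexin A challenge wells and 100% = SB-334867-A antagonist wells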
# GPR7 antag = antagonists of human GPR7 (neuropeptides B/W receptor 1); GPR7-expressing cells, fluorescence antagonist assay; 290,000 tested, 1.1% active; inhibition, % at 4.4 µM; in the data active = inhibition above about 16%, passing the limit was not always enough;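 also: cells stimulated with the agonist NPW; 0% = agonist with vehicle and 100% = vehicle without agonist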
# Target sequence (P48145 whole entry, looked up): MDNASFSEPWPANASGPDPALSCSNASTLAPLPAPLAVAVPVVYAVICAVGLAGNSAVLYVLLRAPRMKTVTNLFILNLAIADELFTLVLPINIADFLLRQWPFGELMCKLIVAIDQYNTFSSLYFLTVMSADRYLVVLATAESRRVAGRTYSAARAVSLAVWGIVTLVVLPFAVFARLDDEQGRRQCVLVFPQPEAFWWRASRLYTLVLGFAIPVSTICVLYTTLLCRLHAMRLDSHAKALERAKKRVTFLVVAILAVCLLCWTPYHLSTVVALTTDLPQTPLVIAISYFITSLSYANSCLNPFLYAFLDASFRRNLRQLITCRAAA
# OX1R antag-2 = blocks the human orexin 1 receptor; O43613; OX1R-expressing cells, FRET antagonist read-out; inhibition, % at 6.6 µM; 330,000 tested, 1.8% active; AID 485270; in the data active = inhibition mostly above about 38%, no sharp cut-off; inactive = mostly below about 40%;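 also: 0% = agonist challenge alone and 100% = reference antagonist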
# * marks the source's active call; other numbers are inactive results; . = no result shown. The list is not random: actives were taken first. Their share in the collection is about 3.1%.
SMILES,CHO parental Ca,GalR3 antag,OX1R antag-1,GPR7 antag,OX1R antag-2
Cc1ccc(C(=O)NCC(=O)OCc2nnc(-c3ccc([N+](=O)[O-])cc3)o2)s1,-13.8,-4.3,-17.3,.,38.1*
Cc1ccc(S(=O)(=O)c2c(C)cc(C)[nH]c2=O)cc1,-6.3,-11.3,3.3,0.4,8.2
Cc1cc2cc(C(c3nnnn3Cc3ccccc3)N3CCc4ccccc43)c(=O)[nH]c2cc1C (stereo not given),-28.1,1.6,7.5,-5.1,46.3*
COc1ccc(S(=O)(=O)N2CCOC2CNC(=O)C(=O)NCCc2c[nH]c3ccccc23)cc1C (stereo not given),-0.5,.,5.0,-8.5,55.4*
O=C1CCCc2c1nc(-c1ccc([N+](=O)[O-])cc1)n2O,1.0,-2.8,-13.7,-5.5,48.4*
COc1ccc(N2CCN(c3nccs3)CC2)cc1,-4.7,-7.2,-13.1,-19.0,10.2
COc1ccc(NC(=O)C2CCCCN2S(=O)(=O)c2ccccc2)cc1S(=O)(=O)N1CCOCC1 (stereo not given),.,-8.4,.,.,.
OCCC1CN(C/C=C/c2ccco2)CCN1Cc1ccccc1 (stereo not given),1.5,-4.5,-12.5,0.1,14.6
Cc1cc(NC(=O)c2ccc(Cl)c([N+](=O)[O-])c2)no1,43.3*,-0.2,-1.3,-12.5,31.6
O=S1(=O)N[C@H](Cc2ccccc2)COc2cc(N3CCCCC3)ccc21,.,-6.9,.,.,.
COC(=O)c1sccc1-c1ccc(C(=O)Nc2ccccc2)o1,-10.2,-5.5,-2.5,8.0,59.2*
C=CCN1C(=O)C2(NNc3ccccc3O2)c2ccccc21 (stereo not given),32.2*,1.4,30.0,1.5,7.2
COC(=O)[C@]12C[C@H](CC(=O)N3CCN(C(=O)c4ccco4)CC3)C(=O)N(Cc3ccccc3)C1=C[C@H](C1CCCC1)O[C@@H]2C,.,-1.8,.,.,.
COCc1c(C(=O)OCc2nc3ccsc3c(=O)[nH]2)oc2ccccc12,-19.6,-4.5,10.5,.,28.3*
COc1c(-c2ccc([N+](=O)[O-])cc2[N+](=O)[O-])c(=O)n(C)c(=O)n1C,-3.9,-5.0,-13.8,-13.0,50.9*
CCN(CC)CCCn1c(=S)[nH]c2ncccc2c1=O,0.8,-4.7,1.4,-2.3,7.8
CC(C)C(NCC(=O)Nc1ccccc1C(=O)NC1CC1)c1ccccc1 (stereo not given),-12.5,-0.8,16.4,.,42.9*
COc1ccccc1CNC(=O)[C@H](C)NC(=O)C1CCN(C(=O)[C@@H](N)CC(C)C)CC1,-5.3,-6.5,-6.2,-11.8,10.1
Cc1nn(-c2ccccc2)c(N)c1N=Nc1cccnc1,-9.6,5.2,-20.2,-0.4,53.6*
COc1ccccc1-c1nnc2sc(-c3cc4ccccc4o3)nn12,0.6,0.1,-9.3,18.2*,12.5
O=C(N/N=C1\CC2CC=CC12)c1ccc(Br)cc1 (stereo not given),-5.5,-1.7,-10.1,-0.3,12.2
COc1ccc(CCNC(=O)c2cc3c(=O)n4ccccc4nc3n(CCCN3CCOCC3)c2=N)cc1OC,-17.6,-8.5,8.5,-0.9,73.6*
Cc1nc2nc[nH]n2c(=O)c1NS(=O)(=O)c1ccc([N+](=O)[O-])cc1,-9.2,-5.7,-8.0,-18.5,44.2*
C=CCN(C)CC/C=C1\c2ccccc2CSc2ccccc21,-10.9,-4.8,-13.7,0.5,12.3
COc1ccc(CN2C(=O)C(CC(=O)NCC3CCCCC3)CC(C(=O)N(C(C)C)C(C)C)=C2C)cc1 (stereo not given),.,0.0,.,.,.
SMILES,CHO parental Ca,GalR3 antag,OX1R antag-1,GPR7 antag,OX1R antag-2
Oc1ccc(Br)cc1/C=N/NC(=S)NCCc1ccccc1,33.8*,-1.4,6.9,-33.0,17.4
CC(C)OP(=O)(Nc1cccc2ccccc12)OC(C)C,-11.8,-6.5,-13.7,-8.3,7.7
COc1ccc(C(=O)Nc2ccccc2C(=O)NC(Cc2c[nH]c3ccccc23)C(=O)O)cc1 (stereo not given),-1.9,4.8,21.2,-12.3,67.8*
COc1cccc(/C=N/Nc2nc3ccccc3n3cnnc23)c1O,-2.3,-3.9,-5.9,-10.3,67.0*
CCCCNc1c(-c2ccc(SC(C)CC)cc2)nc2ccccn12 (stereo not given),86.8*,-7.7,56.4*,.,60.8
COc1ccc(/C=C/C(=O)NC2CCN(Cc3ccccc3)CC2)cc1OC,-10.0,-5.9,-19.6,-15.5,21.8
COc1ccc(N2CCN(C(=O)C(=O)c3cn(CC(=O)N4CCCC4)c4ccccc34)CC2)cc1,.,-3.1,.,.,.
CCOC(=O)c1sc(N)c(C#N)c1CSc1nc2ccc(OCC)cc2[nH]1,-18.4,7.8,-20.6,-0.5,47.0*
COc1ccc(-c2csc(=Nc3c(C)n(C)n(-c4ccccc4)c3=O)n2C(C)(C)C)cc1,-15.2,-5.9,-17.4,13.1,10.5
O=C1c2ccccc2C(=O)c2c1cccc2-n1nnc2ccccc21,-10.7,-2.3,-14.9,-8.7,17.2
CN(Cc1ccccc1)S(=O)(=O)c1cccc2cccnc12,-9.5,-2.9,-31.2,14.3,11.0
c1ccc(CNc2c(-c3cccc(SC4CCCCC4)c3)nc3ccccn23)cc1,81.8*,-4.2,73.4*,.,35.3
CCC(=O)Nc1ccc2c(c1)C(=O)c1ccccc1C2=O,-6.2,-3.9,-11.0,3.3,37.0*
C/C=C/c1cccc(-c2nc(C(=O)N3CCCCC3)cc3c2[C@@H](CCO)N(C(=O)NC(C)C)C3)c1,.,-5.9,.,.,.
CCn1c(SCC(=O)N(C)CC(=O)Nc2cccc(OC)c2)nnc1-c1ccco1,-8.9,-3.7,-10.8,.,40.3*
O=C(CCN1C(=O)/C(=C/c2ccccc2Cl)SC1=S)Nc1ccccn1,-12.8,1.1,-40.2,-40.4,65.2*
O=C(OCc1nnc(-c2ccccc2)o1)C1CC(=O)N(Cc2ccco2)C1 (stereo not given),-5.6,-5.8,2.9,-7.4,18.3
COc1ccc(/C=N/NC(=O)CN(c2ccc(OC)cc2)S(=O)(=O)c2ccccc2)cc1,-12.7,-3.3,-40.8,-16.7,16.2
O=C(NCCc1ccccn1)c1c(-c2ccsc2)sc2ccccc12,-31.6,-9.2,-21.6,.,47.6*
O=C(Nc1ccccc1C(=O)Nc1ccc2c(c1)OCO2)c1cccs1,2.8,-7.6,-11.5,-9.8,7.5
CC(=O)N1CCN(c2nc3ccc([N+](=O)[O-])cc3s2)CC1,15.1,-7.0,3.8,-0.9,54.4*
Cc1ccc(Nc2nc(CSc3nnc(-c4ccc(F)cc4)n3C)cs2)cc1,-36.8,-7.3,-43.9,9.4,17.9
CCOC(=O)C1CCCN(C(=O)c2cc(=O)c3ccccc3o2)C1 (stereo not given),-4.0,-3.7,-0.1,9.9,3.2
Cc1cc(NC(=O)CCC(=O)N(Cc2ccco2)C(C(=O)NC2CCCC2)c2ccc(F)cc2)no1 (stereo not given),-25.6,-6.7,-17.8,11.4,46.9*
CC(C)NC1=C(Cl)C(=O)c2ccccc2C1=O,-3.6,1.6,-9.9,-1.4,43.2*
C=CCN(C(=O)c1cccc(C(F)(F)F)c1)C1(C(=O)Nc2ccccc2)CCN(C(C)C)CC1,-22.6,-7.2,-38.1,18.4*,9.6
Cc1nc(SCCc2nc3ccccc3[nH]2)c2oc3ccccc3c2n1,-15.5,-1.0,30.7,.,59.3*
COc1cc(NC(=O)c2cc(OC)c(OC)c(OC)c2)c2ncccc2c1,.,0.7,.,.,.
CCN(CC(=O)Nc1ccc2c(c1)OCCO2)C(=O)/C=C/c1cccc(C(F)(F)F)c1,-15.6,-5.7,-36.7,.,4.9
